Assay outcomes deposited in PubChem by several laboratories.
MEX-5 binding: MEX-5 zinc finger RNA-binding disruptors – biochemical, C. elegans, fluorescence polarization, MLPCN library, primary screen | activity score (negative = inhibition of binding), % at 10 µM | 300,000 compounds, 0.38% hits | MEX-5/FITC-TCR2 RNA binding; hits give low values | Zinc finger protein mex-5 (Caenorhabditis elegans), Q9XUB2;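 active = inhibition past about -25% in most replicates, and total fluorescence under double the plate's negative control median, limit read from the data; inconclusive = replicates evenly split on the limit, or fluorescence at least double controls; inactive = too little inhibition in most replicates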
Target sequence (Q9XUB2 whole entry, looked up): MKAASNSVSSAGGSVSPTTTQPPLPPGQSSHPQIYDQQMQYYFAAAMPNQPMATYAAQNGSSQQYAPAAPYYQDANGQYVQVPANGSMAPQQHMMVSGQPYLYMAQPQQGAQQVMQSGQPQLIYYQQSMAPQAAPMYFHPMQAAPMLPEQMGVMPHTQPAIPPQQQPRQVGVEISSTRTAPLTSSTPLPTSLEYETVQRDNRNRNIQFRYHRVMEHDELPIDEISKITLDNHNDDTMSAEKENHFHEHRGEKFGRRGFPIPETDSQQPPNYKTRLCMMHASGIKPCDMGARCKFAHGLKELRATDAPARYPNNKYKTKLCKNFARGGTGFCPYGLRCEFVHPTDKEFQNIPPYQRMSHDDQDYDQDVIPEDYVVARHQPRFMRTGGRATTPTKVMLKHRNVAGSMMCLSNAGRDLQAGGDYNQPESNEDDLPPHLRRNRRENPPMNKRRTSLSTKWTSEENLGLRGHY
RanGTP-Impb inh: inhibitors of RanGTP-importin-beta interaction, primary screen, biochemical, FRET, CFP-Ran, YFP-importin-beta, homogeneous. 300,000 compounds, 1.1% hits. inhibition, % (no concentration beside the values). cell-free CFP-Ran/YFP-importin-beta FRET ratio. Ran GTPase (GTP-bound) - importin-beta complex;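 active = more than half of the replicate wells show a fall in the fluorescence ratio signal beyond about 16%, limit read from the data, passing the limit was not always enough; inconclusive = exactly half of the replicate wells pass the set limit; inactive = fewer than half of replicates pass the limit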
Runt-SMMHC FRET: inhibitors of RUNX1 Runt–CBFb-SMMHC binding, primary screen, biochemical, FRET, Cerulean-Runt, Venus-CBFb-SMMHC, uHTS | Runt-related transcription factor 1 (Homo sapiens) + Core-binding factor subunit beta … | Cerulean-Runt/Venus-CBFb-SMMHC FRET ratio 530/480, 1 h | inhibition, % at 20 µM | 220,000 compounds, 0.74% hits;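 active = mean inhibition across duplicate retests at 20 µM reaching about 50%, limit read from the data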;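 also: inhibitors lower the FRET ratio by blocking Runt binding to CBFb-SMMHC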
Runt-CBFb FRET: inhibitors of RUNX1 Runt–CBFb binding, primary screen, biochemical, FRET, Cerulean-Runt, Venus-CBFb, uHTS | AID 1496, 2009 | 220,000 compounds, 0.46% hits | Runt-related transcription factor 1 (Homo sapiens) + Core-binding factor subunit beta … | inhibition, % at 20 µM | Cerulean-Runt/Venus-CBFb FRET ratio 530/480, 1 h;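 active = inhibition over about 50% at 20 µM in the single-dose screen, limit read from the data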
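test system = Cerulean-Runt domain fusion protein, energy donor | probe or stimulus = Venus-CBFb binding partner, 100 nM | incubation = two 1 h room-temperature incubations shielded from light | detection = fluorescence energy transfer, 422 nm excitation, 530/480 nm emission | measure = loss of energy transfer signal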
PKD1 kinase inh: inhibitors of human PKD1 kinase, biochemical, fluorescence polarization. PKD1 kinase fluorescence polarization assay. inhibition, % (test concentration not listed). 200,000 compounds, 0.056% hits. AID 797, 2007
EBV gp42 block: Epstein-Barr virus gp42 inhibitors, primary screen, biochemical, uHTS, fluorescence polarization. Fluorescence polarization binding assay, mP read-out. Glycoprotein 42 (Epstein-Barr virus (strain AG876)), Q1HVG2. 220,000 compounds, 0.42% hits. inhibition, % (tested at 21.74 µM)
Target sequence (Q1HVG2 whole entry, looked up): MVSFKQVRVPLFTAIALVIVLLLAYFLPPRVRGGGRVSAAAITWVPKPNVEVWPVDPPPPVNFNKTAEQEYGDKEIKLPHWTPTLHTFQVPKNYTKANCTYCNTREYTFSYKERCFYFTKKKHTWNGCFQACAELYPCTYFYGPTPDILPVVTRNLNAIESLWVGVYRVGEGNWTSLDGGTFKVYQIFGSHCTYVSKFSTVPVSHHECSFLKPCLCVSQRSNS
Of the large screens only hits and unclear results are named; the others gave an inactive call. Compounds with a hit are over-represented: about 2% of the library has one in this group of screens. Rule as the data show it, unless noted: active = inhibition above about 50%; inactive = the rest.

Cc1nc2ccccc2c(=O)n1/N=C/c1ccccc1O	none (no result: MEX-5 binding, PKD1 kinase inh)
O=C(NCc1ccco1)c1ccc2nc3sc4c(c3c(=O)n2c1)CCCC4	RanGTP-Impb inh 62.4, Runt-SMMHC FRET 63.3, Runt-CBFb FRET 63.4
Cc1ccc(C)c(S(=O)(=O)C(C#N)c2nc3ccccc3nc2N2CCCC2)c1 (stereo not drawn)	EBV gp42 block 110
Cc1ccc(CC(=O)NCCS(=O)c2ccc(C)cc2)cc1 (stereo not drawn)	RanGTP-Impb inh inconclusive
CCCCNc1cc(Cl)nc(N)n1	RanGTP-Impb inh 40 (no result: PKD1 kinase inh)
COc1ccc(S(=O)(=O)C(C#N)c2nc3ccccc3nc2N2CCCCC2)cc1 (stereo not drawn)	RanGTP-Impb inh inconclusive
CC1CCN(S(=O)(=O)c2ccc3c(c2)N(CC(=O)N(C)Cc2ccco2)C(=O)CO3)CC1	none (no result: Runt-SMMHC FRET, Runt-CBFb FRET, PKD1 kinase inh, EBV gp42 block)
COc1ccc(-c2nc3ccc(C(=O)NCC(OC)OC)cc3nc2-c2ccc(OC)c(OC)c2)cc1OC	none (no result: Runt-SMMHC FRET, Runt-CBFb FRET, PKD1 kinase inh, EBV gp42 block)
Nc1ccc(C(=O)Nc2ccco2)cc1	RanGTP-Impb inh 37.0
N#CC12COC3(CCCCC3C1(C#N)C#N)OC2=N (stereo not drawn)	RanGTP-Impb inh 33 (no result: PKD1 kinase inh)
CCOc1ccc(C2N(c3ccc(F)cc3)C(=O)C3CCCN32)cc1OC (stereo not drawn)	RanGTP-Impb inh 21
O=C1CCC/C(=N/NC(=O)c2sc3ccccc3c2Cl)C1	MEX-5 binding -27 (no result: PKD1 kinase inh)
Cn1nc(C(=O)NNC(=O)CCc2ccccc2Cl)c2ccccc2c1=O	none (no result: Runt-SMMHC FRET, Runt-CBFb FRET, PKD1 kinase inh, EBV gp42 block)
CN(C)c1ccc(N=Cc2nc(-c3ccccc3)oc2OC(=O)c2cccc(Br)c2)cc1	MEX-5 binding -43, RanGTP-Impb inh inconclusive
Cc1ccc(Cl)c2c1=NC(=O)C=2c1[nH]c(=S)[nH]c1O	MEX-5 binding -45
CCO[C@@H]1OC(C(N)=O)=C[C@H](c2ccc(C(F)(F)F)cc2)[C@H]1CCCO	RanGTP-Impb inh 23.7
CC(C)(C)OC(=O)N1CCC(C(=O)N[C@H](C(=O)O)c2ccccc2)(c2ccccc2)CC1	none (no result: Runt-SMMHC FRET, Runt-CBFb FRET, PKD1 kinase inh, EBV gp42 block)
COCc1cc(C)nc2sc(C(=O)Nc3nccs3)c(N)c12	none
O=C1c2ccccc2C(=O)N1/N=C/c1ccc(O)c(O)c1O	MEX-5 binding -53 (no result: PKD1 kinase inh)
COCC(C)NC(=O)c1cc2c(ccc3ccccc32)oc1=O (stereo not drawn)	RanGTP-Impb inh 29.4 (no result: Runt-SMMHC FRET, Runt-CBFb FRET, PKD1 kinase inh, EBV gp42 block)
CN1CCc2c(sc3nc(SCC(=O)NCc4ccco4)n(-c4ccccc4)c(=O)c23)C1	RanGTP-Impb inh 25.4 (no result: Runt-SMMHC FRET, Runt-CBFb FRET, PKD1 kinase inh, EBV gp42 block)
COc1ccc(C2OC34CCCCC3C(C#N)(C#N)C2(C#N)C(=N)O4)cc1 (stereo not drawn)	MEX-5 binding -84, RanGTP-Impb inh 43, Runt-SMMHC FRET 77
Cc1ccc(C)c(-n2c(=O)c(C#N)cc3c(=O)n4ccccc4nc32)c1	RanGTP-Impb inh 107.6, Runt-SMMHC FRET 89.6
CN(C)c1ccc2c3c(cccc13)C(=O)N(c1ccccc1)C2=O	EBV gp42 block 102 (no result: Runt-SMMHC FRET, Runt-CBFb FRET)
CCc1ccc(S(=O)(=O)c2nnn3c2nc(N2CCOCC2)c2ccccc23)cc1	none (no result: Runt-SMMHC FRET, Runt-CBFb FRET, PKD1 kinase inh, EBV gp42 block)
COc1ccc(-n2c(SCC(=O)NCc3ccco3)nc3sc4c(c3c2=O)CCN(C)C4)cc1	none (no result: Runt-SMMHC FRET, Runt-CBFb FRET, PKD1 kinase inh, EBV gp42 block)
COc1ccc(C2c3ccc(O)cc3Oc3ncn(CC(C)C)c(=N)c32)cc1 (stereo not drawn)	Runt-SMMHC FRET 62 (no result: PKD1 kinase inh)
COC(CNC(=O)c1ccc2nc(-c3cccs3)c(-c3cccs3)nc2c1)OC	RanGTP-Impb inh 43
CCSc1cc(N2CCCC2)nc(-c2ccccc2Cl)n1	EBV gp42 block 60
CC(=O)c1ccc(NC(=O)CN(c2c(C)cccc2C)S(C)(=O)=O)cc1	none (no result: Runt-SMMHC FRET, Runt-CBFb FRET, PKD1 kinase inh, EBV gp42 block)
Cc1cc(NC(=O)Cc2cccs2)no1	EBV gp42 block 71.2 (no result: MEX-5 binding, RanGTP-Impb inh)
CCCCC(=O)Nc1nn(C)c2nc3c(C)cccc3cc12	none
Cc1ccc(-c2noc(CN3CCC(C(N)=O)CC3)n2)cc1	none
Cc1cccc(N2C(=O)c3cccc4c(N(C)CCO)ccc(c34)C2=O)c1	MEX-5 binding inconclusive, EBV gp42 block 157
O=C(O)/C=C/c1coc2ccc(F)cc2c1=O	none
Nc1ccc2c3c(cccc13)C(=O)N(c1ccccc1)C2=O	MEX-5 binding inconclusive, EBV gp42 block 162
COc1ccc(OC)c(C2C(C(=O)Nc3nc4ccccc4s3)=C(C)NC3=C2C(=O)CCC3)c1 (stereo not drawn)	Runt-SMMHC FRET 142.4
O=C(O)c1ccc(N2C(=O)c3cccc4c(C(=O)O)ccc(c34)C2=O)cc1	none
CCOC(=O)C1CN(S(=O)(=O)c2cccs2)c2ccc(CC(=O)OC)cc2O1 (stereo not drawn)	none (no result: Runt-SMMHC FRET, Runt-CBFb FRET, PKD1 kinase inh, EBV gp42 block)
Cc1ccc(NC2=CC(=O)CC(c3ccc(Cl)cc3)C2)cc1 (stereo not drawn)	RanGTP-Impb inh 35
COc1cccc(F)c1C(=O)NC(=O)Nc1ccc2nc(C)oc2c1	MEX-5 binding -30.6 (no result: PKD1 kinase inh)
CC(=O)Nc1nn(C)c2nc3ccc(C)cc3cc12	none (no result: Runt-SMMHC FRET, Runt-CBFb FRET, PKD1 kinase inh, EBV gp42 block)
Cc1oc2c(CN3CCCC3)c(O)ccc2c(=O)c1Oc1ccccc1Br	none
COc1ccc(-c2cn3nc4c(nc3n2)CCCC4)cc1	EBV gp42 block 96.1 (no result: MEX-5 binding, RanGTP-Impb inh)
CCCSc1nnc(N2C(=O)C(O)=C(C(=O)c3ccco3)C2c2ccccc2F)s1 (stereo not drawn)	MEX-5 binding inconclusive (no result: Runt-SMMHC FRET, Runt-CBFb FRET, PKD1 kinase inh, EBV gp42 block)
Fc1ccc(CNc2nc(-c3ccco3)cc(C(F)(F)F)n2)cc1	RanGTP-Impb inh 58
CC(=O)c1ccc(N/C=C/C(=O)c2ccc(Br)cc2)cc1	none (no result: Runt-SMMHC FRET, Runt-CBFb FRET, PKD1 kinase inh, EBV gp42 block)
Cc1ccc2[nH]c(=O)c(CN(CCO)Cc3nnnn3CCc3ccccc3)cc2c1	MEX-5 binding -32
Cc1cc(C)n2nc(C(=O)OCC(=O)N(CC(C)C)CC(C)C)nc2n1	none
CCCCCCNC(=O)N[C@H](C(=O)NCCC[C@H]1CN2C(=NC[C@H]2C)N1CCC(c1ccccc1)c1ccccc1)C(C)O (stereo partly drawn)	Runt-SMMHC FRET 62 (no result: MEX-5 binding, RanGTP-Impb inh, PKD1 kinase inh)
Cc1cccc2cc3c(NC(=O)CC(C)C)nn(C)c3nc12	none
Cn1c(CO)cnc1-c1ccccc1	none (no result: PKD1 kinase inh)
